The source of these data is ChEMBL document CHEMBL3232764, “Influence of the adamantyl moiety on the activity of biphenylacrylohydroxamic acid-based HDAC inhibitors” (Eur J Med Chem, 2014).

System in one assay: not listed separately
Briefly: Antiproliferative activity against p53 defective cis-platinum-resistant human IGROV1/Pt1 cells assessed as growth inhibition after 72 hrs. As to conditions: IGROV-1/Pt1, 72 h. It is filed as functional, cell-based. A digest of the protocol: (§1)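 Log-phase cells seeded in duplicate in 6-well plates; drug added 24 h after seeding. Cells harvested 72 h after drug exposure and counted with a cell counter. IC50 = drug concentration giving 50% reduction in cell number versus untreated control.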
Turning to `COc1ccc(-c2ccc3cc(C(=O)NO)ccc3c2)cc1C12CC3CC(CC(C3)C1)C2`, the IC50 was found to be 4.16 µM.

Turning to `O=C(/C=C/c1ccc(-c2cc3c(c(C45CC6CC(CC(C6)C4)C5)c2)OCCO3)cc1)NO`, the IC50 was 0.8 µM.

As to `O=C(NO)c1ccc2cc(-c3ccc(O)c(C45CC6CC(CC(C6)C4)C5)c3)ccc2c1`, the IC50 came to 1.1 µM.

`O=C(/C=C/c1ccc(-c2ccc(O)c(C34CC5CC(CC(C5)C3)C4)c2)c(Cl)c1)NO`: the IC50 was determined as 1.6 µM.

On to `O=C(/C=C/c1ccc(-c2ccccc2)cc1)NO`, for which the IC50 is 4.3 µM.

System in a further assay: not listed separately
Briefly: cells. It is filed as functional, cell-based. As to conditions: Homo sapiens, NCI-H460, 72 h.
Take `COc1ccc(-c2ccc3cc(C(=O)NO)ccc3c2)cc1C12CC3CC(CC(C3)C1)C2`: the IC50 worked out at 1.3 µM.

As to `O=C(/C=C/c1ccc(-c2cc3c(c(C45CC6CC(CC(C6)C4)C5)c2)OCCO3)cc1)NO`, the IC50 amounted to 1 µM.

Regarding `O=C(NO)c1ccc2cc(-c3ccc(O)c(C45CC6CC(CC(C6)C4)C5)c3)ccc2c1`, it took 1 µM to reach half-maximal inhibition (IC50).

For `O=C(/C=C/c1ccc(-c2ccc(O)c(C34CC5CC(CC(C5)C3)C4)c2)c(Cl)c1)NO`, it took 5.4 µM to reach half-maximal inhibition (IC50).

In another assay the test system is IGROV-1. Briefly: Antiproliferative activity against human IGROV1 cells assessed as growth inhibition after 72 hrs. It counts as functional, cell-based. As to conditions: IGROV-1, 72 h. In short, it runs like this:
as §1
For `COc1ccc(-c2ccc3cc(C(=O)NO)ccc3c2)cc1C12CC3CC(CC(C3)C1)C2`, the IC50 amounted to 1.5 µM.

Regarding `O=C(/C=C/c1ccc(-c2cc3c(c(C45CC6CC(CC(C6)C4)C5)c2)OCCO3)cc1)NO`, the IC50 came to 1.2 µM.

`O=C(NO)c1ccc2cc(-c3ccc(O)c(C45CC6CC(CC(C6)C4)C5)c3)ccc2c1`: the IC50 turned out to be 0.65 µM.

With `O=C(/C=C/c1ccc(-c2ccc(O)c(C34CC5CC(CC(C5)C3)C4)c2)c(Cl)c1)NO`, the IC50 turned out to be 1.34 µM.

The subject of another assay is HCT-116. Briefly: Antiproliferative activity against human HCT116 cells assessed as growth inhibition after 72 hrs. It is filed as functional, cell-based. As to conditions: HCT-116, 72 h. In short, it runs like this: as §1
Regarding `COc1ccc(-c2ccc3cc(C(=O)NO)ccc3c2)cc1C12CC3CC(CC(C3)C1)C2`, the IC50 was found to be 1.4 µM.

As to `O=C(/C=C/c1ccc(-c2cc3c(c(C45CC6CC(CC(C6)C4)C5)c2)OCCO3)cc1)NO`, the IC50 came out at 2.55 µM.

As to `O=C(NO)c1ccc2cc(-c3ccc(O)c(C45CC6CC(CC(C6)C4)C5)c3)ccc2c1`, the IC50 was determined as 0.7 µM.

Turning to `O=C(/C=C/c1ccc(-c2ccc(O)c(C34CC5CC(CC(C5)C3)C4)c2)c(Cl)c1)NO`, the IC50 amounted to 5.4 µM.

A further assay has as its system IGROV-1. Briefly: Induction of apoptosis in human IGROV1 cells at IC80 after 72 hrs by TUNEL and flow cytometry analysis (reference value: 4%). It counts as functional.
Conditions: not given
With `O=C(CCCCCCC(=O)Nc1ccccc1)NO` [VORINOSTAT], the Activity was found to be 37%.
